Measured values of several laboratories.
Each line is one published result; the experiments were not run side by side. In brackets after ≈: the same amount, converted by molar mass.

Compound	tested on	test	test system	conditions	endpoint	result
COCCOCOc1cc(OCc2cc(F)cc(F)c2)c(C(=O)/C=C/c2ccc(C(=O)O)cc2)cc1C12CC3CC(CC(C3)C1)C2	Jurkat	cell growth or viability, ATP luminescence	–	24 h	IC50	0.93 µM
COC(=O)c1cc(-c2cccc(NC(=O)Nc3cccc(Cl)c3)c2)on1	Mycobacteroides abscessus	microbial growth, broth dilution	ATCC19977	48 h	MIC	> 64 µg/mL
CO[C@H]1/C=C/O[C@@]2(C)Oc3c(C)c(O)c4c(O)c(c(/C=N/N5CCN(C)CC5)c(O)c4c3C2=O)NC(=O)/C(C)=C\C=C\[C@H](C)[C@H](O)[C@@H](C)[C@@H](O)[C@@H](C)[C@H](OC(C)=O)[C@@H]1C	Mycobacteroides abscessus	microbial growth	ATCC19977	–	MIC	25 to 100 µg/mL (≈ 30.4 to 122 µM)
CCC1(c2ccc(N)cc2)CCC(=O)NC1=O (stereo not shown)	DU-145	cell growth or viability, CCK-8	–	48 h	IC50	> 50 µM
COC(=O)c1cc(-c2cccc(NC(=S)Nc3ccc(C#N)cc3)c2)on1	Mycobacteroides abscessus	microbial growth, broth dilution	ATCC19977	48 h	MIC	> 64 µg/mL
N.N.[Cl][Pt][Cl]	PLC	cell growth or viability	–	24 h	IC50	63.9 µM
COC(=O)c1cc(-c2cccc(NC(=O)Nc3ccc(Cl)cc3Cl)c2)on1	Mycobacteroides abscessus	microbial growth, broth dilution	ATCC19977	48 h	MIC	> 64 µg/mL
O=C(O)c1cn(C2CC2)c2cc(N3CCNCC3)c(F)cc2c1=O	Mycolicibacterium vaccae	microbial growth	IMET10670	5 µg/mL	inhibition zone	41 mm
COc1c2c(cc3c1OCO3)[C@]13C=C[C@H](OC)C[C@@H]1[N@](C2)C[C@H]3OC(=O)c1ccc2ccccc2c1	MOLT-4	cell growth or viability, WST-1	–	–	IC50	> 10 µM
[H]/N=C(/N)N[C@H]1[C@H](O)[C@@H](O)[C@H](O[C@@H]2O[C@@H](C)[C@](O)(C=O)[C@H]2O[C@@H]2O[C@@H](CO)[C@H](O)[C@@H](O)[C@@H]2NC)[C@@H](N/C(N)=N\[H])[C@@H]1O	Mycobacteroides abscessus	microbial growth	ATCC19977	–	MIC	50 µg/mL (≈ 86 µM)
CN(C(=O)/C=C/c1ccoc1)[C@@H]1CC[C@@]2(O)[C@H]3Cc4ccc(O)c5c4[C@@]2(CCN3CC2CC2)[C@H]1O5	–	thermal pain	mouse	subcutaneous	ED50	0.046 mg/kg
COCCOCOc1cc(O)c(-c2cc(-c3ccc(C(=O)O)cc3)n(-c3ccccc3)n2)cc1C12CC3CC(CC(C3)C1)C2	Jurkat	cell growth or viability, ATP luminescence	–	24 h	IC50	2.54 µM
Cn1cnc(Cn2c(=O)[nH]/c(=N\c3cc4cn(C)nc4cc3Cl)n(Cc3cc(F)c(F)cc3F)c2=O)n1	Alphacoronavirus 1	viral replication, inhibitor, qPCR	CRFK	–	EC50	~50 µM
